Laboratory results: ChEMBL document CHEMBL3525900, “Pharmacokinetics, distribution, and metabolism of [14C]sunitinib in rats, monkeys, and humans” (Drug Metab Dispos, 2012)

Legend:
Pancreas [1] = assay: Drug concentration in male Lister Hooded pigmented rat pancreas assessed as radioactivity per gram of tissue at 20 mg/kg administered as single dose via gastric gavage measured after 168 hrs by autoradiographic analysis; assay type: ADME, organism-based; design: dose 20 mg/kg, dosed compound name [14C]Sunitinib; conditions: in vivo, po
Liver [2] = assay: Drug concentration in male albino rat liver assessed as radioactivity per gram of tissue at 20 mg/kg administered as single dose via gastric gavage measured after 72 hrs by autoradiographic analysis; assay type: ADME, organism-based; design: dose 20 mg/kg, dosed compound name [14C]Sunitinib; conditions: in vivo, po
[3] = Drug concentration in female Lister Hooded pigmented rat pituitary gland assessed as radioactivity per gram of tissue at 20 mg/kg administered as single dose via gastric gavage measured after 24 hrs by autoradiographic analysis; assay type: ADME, organism-based; design: dose 20 mg/kg, dosed compound name [14C]Sunitinib; conditions: in vivo, po
Outline: (§1)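 Lister Hooded (pigmented) rats, ca 7-8 weeks old, acclimated 7 days, given [14C]sunitinib L-malate by gastric gavage at 20 mg/kg (15 mg freebase/kg, 100 µCi/kg). One male and one female killed by CO2 at 24, 72, 168 and 336 h. Carcasses frozen in solid CO2/hexane and embedded in frozen cellulose. 30 µm sagittal cryosections were freeze-dried. Tissue radioactivity measured by quantitative whole-body autoradiography against calibration standards, with background subtracted.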

[4] = Drug concentration in female albino rat lachrymal gland assessed as radioactivity per gram of tissue at 20 mg/kg administered as single dose via gastric gavage measured after 72 hrs by autoradiographic analysis; assay type: ADME, organism-based; design: dose 20 mg/kg, dosed compound name [14C]Sunitinib; conditions: in vivo, po
Outline: (§2)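 Sprague Dawley albino rats, ca 7-8 weeks old, dosed once by gastric gavage with [14C]sunitinib L-malate (15 mg freebase/kg, 100 µCi/kg). One male and one female killed by CO2 at 3, 6, 24, 72 and 168 h. Carcasses frozen in solid CO2/hexane, embedded and cut into 30 µm sagittal sections, then freeze-dried. Radioactivity quantified by whole-body autoradiography against standards by regression, background subtracted.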

[5] = Drug concentration in male albino rat uveal tract assessed as radioactivity per gram of tissue at 20 mg/kg administered as single dose via gastric gavage measured after 6 hrs by autoradiographic analysis; assay type: ADME, organism-based; design: dose 20 mg/kg, dosed compound name [14C]Sunitinib; conditions: in vivo, po
Homo sapiens [6] = assay: Tmax as total radioactivity in human plasma at 50 mg, po administered as single dose measured up to 24 hrs by LC/MS/MS analysis; assay type: ADME, organism-based; design: dosed compound name [14C]Sunitinib; conditions: in vivo
[7] = Drug concentration in male Lister Hooded pigmented rat lachrymal gland assessed as radioactivity per gram of tissue at 20 mg/kg administered as single dose via gastric gavage measured after 168 hrs by autoradiographic analysis; assay type: ADME, organism-based; design: dose 20 mg/kg, dosed compound name [14C]Sunitinib; conditions: in vivo, po
Pancreas [8] = assay: Drug concentration in male albino rat pancreas assessed as radioactivity per gram of tissue at 20 mg/kg administered as single dose via gastric gavage measured after 24 hrs by autoradiographic analysis; assay type: ADME, organism-based; design: dose 20 mg/kg, dosed compound name [14C]Sunitinib; conditions: in vivo, po
Adrenal [9] = assay: Drug concentration in male Lister Hooded pigmented rat adrenal assessed as radioactivity per gram of tissue at 20 mg/kg administered as single dose via gastric gavage measured after 168 hrs by autoradiographic analysis; assay type: ADME, organism-based; design: dose 20 mg/kg, dosed compound name [14C]Sunitinib; conditions: in vivo, po
Adrenal [10] = assay: Drug concentration in male albino rat adrenal assessed as radioactivity per gram of tissue at 20 mg/kg administered as single dose via gastric gavage measured after 24 hrs by autoradiographic analysis; assay type: ADME, organism-based; design: dose 20 mg/kg, dosed compound name [14C]Sunitinib; conditions: in vivo, po
Liver [11] = assay: Drug concentration in female albino rat liver assessed as radioactivity per gram of tissue at 20 mg/kg administered as single dose via gastric gavage measured after 72 hrs by autoradiographic analysis; assay type: ADME, organism-based; design: dose 20 mg/kg, dosed compound name [14C]Sunitinib; conditions: in vivo, po; outline: as §2
Liver [12] = assay: Drug concentration in male albino rat liver assessed as radioactivity per gram of tissue at 20 mg/kg administered as single dose via gastric gavage measured after 6 hrs by autoradiographic analysis; assay type: ADME, organism-based; design: dose 20 mg/kg, dosed compound name [14C]Sunitinib; conditions: in vivo, po
Adrenal [13] = assay: Drug concentration in male Lister Hooded pigmented rat adrenal assessed as radioactivity per gram of tissue at 20 mg/kg administered as single dose via gastric gavage measured after 24 hrs by autoradiographic analysis; assay type: ADME, organism-based; design: dose 20 mg/kg, dosed compound name [14C]Sunitinib; conditions: in vivo, po
Cynomolgus monkey = assay: Total drug recovery in male cynomolgus monkey at 6 mg/kg, po administered as single dose during 0 to 336 hrs by liquid scintillation counting; assay type: ADME, organism-based, Macaca fascicularis; design: dose 6 mg/kg, dosed compound name [14C]Sunitinib, route oral; conditions: in vivo
Zone of skin = assay: Drug concentration in male Lister Hooded pigmented rat abdomen skin assessed as radioactivity per gram of tissue at 20 mg/kg administered as single dose via gastric gavage measured after 168 hrs by autoradiographic analysis; assay type: ADME, organism-based; design: dose 20 mg/kg, dosed compound name [14C]Sunitinib; conditions: in vivo, po
Adrenal [14] = assay: Drug concentration in female albino rat adrenal assessed as radioactivity per gram of tissue at 20 mg/kg administered as single dose via gastric gavage measured after 24 hrs by autoradiographic analysis; assay type: ADME, organism-based; design: dose 20 mg/kg, dosed compound name [14C]Sunitinib; conditions: in vivo, po
Outline: (§3)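 Sprague Dawley (albino) rats, ca 7-8 weeks old, received a single gastric-gavage dose of [14C]sunitinib L-malate at 20 mg/kg (15 mg freebase/kg, 100 µCi/kg). One animal per sex killed by CO2 at 3, 6, 24, 72 and 168 h, then frozen in CO2/hexane. 30 µm sagittal sections were cut and freeze-dried. Radioactivity per gram quantified by whole-body autoradiography using regression against standards. LOQ 0.04–0.06 µg freebase equiv/g.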

Brain [15] = assay: Drug concentration in male albino rat brain assessed as radioactivity per gram of tissue at 20 mg/kg administered as single dose via gastric gavage measured after 72 hrs by autoradiographic analysis; assay type: ADME, organism-based; design: dose 20 mg/kg, dosed compound name [14C]Sunitinib; conditions: in vivo, po
Heart = assay: Drug concentration in female albino rat heart assessed as radioactivity per gram of tissue at 20 mg/kg administered as single dose via gastric gavage measured after 3 hrs by autoradiographic analysis; assay type: ADME, organism-based; design: dose 20 mg/kg, dosed compound name [14C]Sunitinib; conditions: in vivo, po; outline: as §2
[16] = Drug recovery in feces of female Sprague-Dawley rat at 5 mg/kg, iv administered as single dose during 0 to 72 hrs by liquid scintillation counting; assay type: ADME, organism-based; design: dose 5 mg/kg, dosed compound name [14C]Sunitinib, route intravenous; conditions: in vivo
[17] = Drug concentration in female Lister Hooded pigmented rat eye assessed as radioactivity per gram of tissue at 20 mg/kg administered as single dose via gastric gavage measured after 24 hrs by autoradiographic analysis; assay type: ADME, organism-based; design: dose 20 mg/kg, dosed compound name [14C]Sunitinib; conditions: in vivo, po; outline: as §1
[18] = Drug concentration in male albino rat lymph node assessed as radioactivity per gram of tissue at 20 mg/kg administered as single dose via gastric gavage measured after 6 hrs by autoradiographic analysis; assay type: ADME, organism-based; design: dose 20 mg/kg, dosed compound name [14C]Sunitinib; conditions: in vivo, po
[19] = Drug concentration in female albino rat pituitary gland assessed as radioactivity per gram of tissue at 20 mg/kg administered as single dose via gastric gavage measured after 6 hrs by autoradiographic analysis; assay type: ADME, organism-based; design: dose 20 mg/kg, dosed compound name [14C]Sunitinib; conditions: in vivo, po; outline: as §2
Homo sapiens [20] = assay: Terminal half life as total radioactivity in human plasma at 50 mg, po administered as single dose measured up to 24 hrs by LC/MS/MS analysis; assay type: ADME, organism-based; design: dosed compound name [14C]Sunitinib; conditions: in vivo
[21] = Drug recovery in feces of female cynomolgus monkey at 6 mg/kg, po administered as single dose during 0 to 336 hrs by liquid scintillation counting; assay type: ADME, organism-based, Macaca fascicularis; design: dose 6 mg/kg, dosed compound name [14C]Sunitinib, route oral; conditions: in vivo
Brain [22] = assay: Drug concentration in male albino rat brain assessed as radioactivity per gram of tissue at 20 mg/kg administered as single dose via gastric gavage measured after 3 hrs by autoradiographic analysis; assay type: ADME, organism-based; design: dose 20 mg/kg, dosed compound name [14C]Sunitinib; conditions: in vivo, po
Small intestine = assay: Drug concentration in male Lister Hooded pigmented rat small intestine assessed as radioactivity per gram of tissue at 20 mg/kg administered as single dose via gastric gavage measured after 168 hrs by autoradiographic analysis; assay type: ADME, organism-based; design: dose 20 mg/kg, dosed compound name [14C]Sunitinib; conditions: in vivo, po
Adrenal [23] = assay: Drug concentration in female albino rat adrenal assessed as radioactivity per gram of tissue at 20 mg/kg administered as single dose via gastric gavage measured after 72 hrs by autoradiographic analysis; assay type: ADME, organism-based; design: dose 20 mg/kg, dosed compound name [14C]Sunitinib; conditions: in vivo, po; outline: as §3
Rattus norvegicus = assay: Tmax as total radioactivity in female Sprague-Dawley rat plasma at 15 mg/kg, po administered as single dose by LC/MS/MS analysis; assay type: ADME, organism-based; design: dose 15 mg/kg, dosed compound name [14C]Sunitinib, route oral; conditions: in vivo
Kidney = assay: Drug concentration in female albino rat kidney assessed as radioactivity per gram of tissue at 20 mg/kg administered as single dose via gastric gavage measured after 6 hrs by autoradiographic analysis; assay type: ADME, organism-based; design: dose 20 mg/kg, dosed compound name [14C]Sunitinib; conditions: in vivo, po; outline: as §2

CCN(CC)CCNC(=O)c1c(C)[nH]c(/[14CH]=C2\C(=O)Nc3ccc(F)cc32)c1C.O=C(O)C[C@H](O)C(=O)O
Radiolabel recovery (Pancreas [1]): 0.06 ugequiv
Radiolabel recovery (Liver [2]): 0.24 ugequiv
Radiolabel recovery [3]: 2.87 ugequiv
Radiolabel recovery [4]: 0.25 ugequiv
Radiolabel recovery [5]: 5.08 ugequiv
Tmax (Homo sapiens [6]): 8 h
Radiolabel recovery [7]: 0.06 ugequiv
Radiolabel recovery (Pancreas [8]): 1.68 ugequiv
Radiolabel recovery (Adrenal [9]): 0.74 ugequiv
Radiolabel recovery (Adrenal [10]): 4.11 ugequiv
Radiolabel recovery (Liver [11]): 0.37 ugequiv
Radiolabel recovery (Liver [12]): 10.7 ugequiv
Radiolabel recovery (Adrenal [13]): 4.3 ugequiv
Radiolabel recovery (Cynomolgus monkey): 94.1%
Radiolabel recovery (Zone of skin): 0.58 ugequiv
Radiolabel recovery (Adrenal [14]): 7.65 ugequiv
Radiolabel recovery (Brain [15]): 0.07 ugequiv
Radiolabel recovery (Heart): 7.31 ugequiv
Radiolabel recovery [16]: 77.2%
Radiolabel recovery [17]: 31.8 ugequiv
Radiolabel recovery [18]: 11.26 ugequiv
Radiolabel recovery [19]: 20.88 ugequiv
beta t1/2 (Homo sapiens [20]): 28.2 h
Radiolabel recovery [21]: 84.1%
Radiolabel recovery (Brain [22]): 0.3 ugequiv
Radiolabel recovery (Small intestine): 0.06 ugequiv
Radiolabel recovery (Adrenal [23]): 1.52 ugequiv
Tmax (Rattus norvegicus): 6 h
Radiolabel recovery (Kidney): 16.48 ugequiv
